Experimental data: ChEMBL document CHEMBL4138248, “Discovery of naphtho[1,2-d]oxazole derivatives as potential anti-HCV agents through inducing heme oxygenase-1 expression” (Eur J Med Chem, 2018)
Active and inactive are the calls of the source. No cut-off for these calls is given here.

How the values were obtained:
Hepatitis C virus [1] = experiment: Antiviral activity against HCV infected in human Ava5 cells assessed as inhibition of viral RNA replication at 1 uM after 3 days in presence of HO-1 inhibitor SnPP by RT-qPCR method; assay type: functional, organism-based; settings: Hepacivirus hominis
In short: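 Ava5 cells were co-incubated for 3 days with test compound at 1 μM plus the HO-1 inhibitor SnPP (tin protoporphyrin IX) at 0–5 μM. Lysates went to western blot for NS5B and GAPDH. RNA went to RT-qPCR normalized to gapdh mRNA. Mean ± SD of three independent experiments.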

[2] = target: T1, Transcription regulator protein BACH1 (Homo sapiens) (UniProt O14867); experiment: Reduction of bach-1 translocation into nucleus of human Ava5 cells after 3 days by Western blot method
T1 sequence (whole entry): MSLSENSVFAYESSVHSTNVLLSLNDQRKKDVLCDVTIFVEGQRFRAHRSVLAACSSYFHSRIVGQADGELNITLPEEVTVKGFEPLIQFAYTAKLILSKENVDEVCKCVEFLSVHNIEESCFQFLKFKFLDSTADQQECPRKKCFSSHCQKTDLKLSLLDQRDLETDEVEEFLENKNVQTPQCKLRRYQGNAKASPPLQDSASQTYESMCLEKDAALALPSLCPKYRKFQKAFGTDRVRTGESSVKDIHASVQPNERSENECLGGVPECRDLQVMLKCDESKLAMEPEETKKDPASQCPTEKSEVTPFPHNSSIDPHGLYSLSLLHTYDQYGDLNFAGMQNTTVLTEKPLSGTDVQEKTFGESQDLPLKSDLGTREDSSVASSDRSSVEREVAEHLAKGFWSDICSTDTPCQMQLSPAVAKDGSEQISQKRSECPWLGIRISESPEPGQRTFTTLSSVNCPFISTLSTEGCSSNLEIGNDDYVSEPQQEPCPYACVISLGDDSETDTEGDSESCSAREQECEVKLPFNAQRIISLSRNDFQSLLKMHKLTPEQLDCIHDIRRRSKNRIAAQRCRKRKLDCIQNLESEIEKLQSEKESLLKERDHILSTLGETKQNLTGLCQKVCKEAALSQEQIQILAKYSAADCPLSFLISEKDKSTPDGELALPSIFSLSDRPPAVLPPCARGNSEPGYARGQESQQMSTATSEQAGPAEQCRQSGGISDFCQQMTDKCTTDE

[3] = target: T2, Heme oxygenase 1 (Homo sapiens) (UniProt P09601); experiment: Induction of HO-1-mediated OAS3 mRNA expression in human Ava5 cells after 3 days by RT-qPCR method; assay type: cell-based
T2 sequence (whole entry): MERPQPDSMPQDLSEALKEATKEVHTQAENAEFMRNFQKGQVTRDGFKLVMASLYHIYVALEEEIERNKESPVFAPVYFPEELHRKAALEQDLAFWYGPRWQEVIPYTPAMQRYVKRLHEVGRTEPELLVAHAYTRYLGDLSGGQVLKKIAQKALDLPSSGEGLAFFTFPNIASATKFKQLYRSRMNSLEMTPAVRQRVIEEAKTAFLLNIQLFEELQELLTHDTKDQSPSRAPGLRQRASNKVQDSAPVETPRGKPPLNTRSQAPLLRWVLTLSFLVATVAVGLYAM
In short: (§1)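 Ava5 cells were treated for 3 days at the indicated concentrations. Target mRNAs were measured by RT-qPCR with specific primers and normalized to endogenous gapdh. Results are relative to DMSO-treated cells.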

Hepatitis C virus [4] = experiment: Antiviral activity against HCV JFH-1 infected in human Huh7.5 cells assessed as inhibition of viral RNA replication after 3 days by RT-qPCR method; assay type: functional, organism-based; settings: Hepacivirus hominis
Homo sapiens [5] = species on record: Homo sapiens; experiment: Upregulation of HO-1 protein expression in human Ava5 cells after 3 days by Western blot method; assay type: functional, cell-based
In short: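 Ava5 cells were treated for 3 days at the indicated concentrations. Lysates (10 µg protein, 10% SDS-PAGE, PVDF) were probed with anti-HO-1 and anti-GAPDH.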

[6] = target: T2, Heme oxygenase 1 (Homo sapiens); experiment: Induction of HO-1-mediated OAS1 mRNA expression in human Ava5 cells after 3 days by RT-qPCR method; assay type: cell-based; in short: as §1
Hepatitis C virus [7] = experiment: Antiviral activity against HCV infected in human Ava5 cells assessed as inhibition of viral RNA replication at 5 uM after 3 days by RT-qPCR method relative to control; assay type: functional, Hepacivirus hominis; settings: Ava5, 72 h
In short: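 Ava5 replicon cells were exposed to 5 or 20 μM for 3 days, starting from 10 mM DMSO stocks diluted in medium. HCV RNA was quantified by RT-qPCR against gapdh and expressed as % inhibition relative to untreated control. Ribavirin was the reference drug. Mean ± SD of three independent experiments.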

Homo sapiens [8] = species on record: Homo sapiens; experiment: Downregulation of bach-1 protein expression in human Ava5 cells after 3 days by Western blot method; assay type: functional, cell-based
In short: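 Ava5 cells were treated for 3 days at the indicated concentrations. Whole-cell lysates were immunoblotted with anti-Nrf2, anti-Keap-1, anti-bach1 and anti-GAPDH.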

[9] = target: T2, Heme oxygenase 1 (Homo sapiens); experiment: Induction of HO-1-mediated PKR mRNA expression in human Ava5 cells after 3 days by RT-qPCR method; assay type: cell-based; in short: as §1
[10] = target: T3, Nuclear factor erythroid 2-related factor 2 (Homo sapiens) (UniProt Q16236); experiment: Induction of Nrf2-mediated ARE transactivation in human Ava5 cells transfected with p2xARE-Luc after 3 days; assay type: cell-based
T3 sequence (whole entry): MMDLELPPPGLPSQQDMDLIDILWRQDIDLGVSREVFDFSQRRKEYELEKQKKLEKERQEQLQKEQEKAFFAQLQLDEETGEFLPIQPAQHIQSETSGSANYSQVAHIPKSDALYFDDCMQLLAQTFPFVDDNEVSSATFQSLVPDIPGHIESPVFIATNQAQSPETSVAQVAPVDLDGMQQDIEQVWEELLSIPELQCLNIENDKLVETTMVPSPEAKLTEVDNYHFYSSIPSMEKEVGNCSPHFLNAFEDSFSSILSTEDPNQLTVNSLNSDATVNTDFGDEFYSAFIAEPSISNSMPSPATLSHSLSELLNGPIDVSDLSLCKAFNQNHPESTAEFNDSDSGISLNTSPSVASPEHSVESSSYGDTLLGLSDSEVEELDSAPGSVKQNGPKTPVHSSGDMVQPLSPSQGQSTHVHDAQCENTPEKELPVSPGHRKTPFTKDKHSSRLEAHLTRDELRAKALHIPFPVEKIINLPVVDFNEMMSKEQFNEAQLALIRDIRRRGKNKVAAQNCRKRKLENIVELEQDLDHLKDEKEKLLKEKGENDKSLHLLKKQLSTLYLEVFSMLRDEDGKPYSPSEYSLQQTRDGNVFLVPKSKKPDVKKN
In short: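 Ava5 cells were transfected with the p2xARE-Luc reporter (ARE-driven firefly luciferase), treated for 3 days, and luciferase was measured in lysates. Normalization was to co-transfected pCMV-SEAP. Mean ± SD of three independent experiments.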

Hepatitis C virus [11] = experiment: Potency index, ratio of ribavirin IC50 to test compound IC50 for HCV; assay type: functional, Hepacivirus hominis
[12] = target: T2, Heme oxygenase 1 (Homo sapiens); experiment: Induction of HO-1-mediated IFN-alpha-17 mRNA expression in human Ava5 cells after 3 days by RT-qPCR method; assay type: cell-based; in short: as §1

Activity [2]: Dose-dependent effect
Activity [3]: Dose-dependent effect
Activity [6]: Dose-dependent effect
Activity [9]: Dose-dependent effect
Activity [10]: Dose-dependent effect
Activity [12]: Dose-dependent effect
Structure (SMILES): COc1ccc(Nc2cc3oc(-c4ccco4)nc3c3ccccc23)cc1
inhibition (Hepatitis C virus [1]): inactive
inhibition (Hepatitis C virus [4]): Dose-dependent effect
Activity (Homo sapiens [5]): Dose-dependent effect
inhibition at 5 µM (Hepatitis C virus [7]): 92.1%
Activity (Homo sapiens [8]): Dose-dependent effect
Ratio IC50 (Hepatitis C virus [11]): 21
